Screening results as filed in PubChem.
Sampled rows, rich in hits. Any-hit rate of the full collection: about 1.9%.
FXN GAA850 act: activators of GAA850 frataxin (FXN) promoter | HEK293 lucGAA850 FXN promoter luciferase reporter, 24 h; percent of 10 µM SAHA response | activation, % at 6 µM | 0.56% of 360,000 active | AID 540364;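 active = activation above the average of all compounds screened plus 3 SD, cutoff fixed separately per campaign, cut at about 7.5% in these data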;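 also: 0% = DMSO wells and 100% = 10 µM SAHA wells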
proCasp3 act: activates human procaspase-3; P42574; recombinant procaspase-3 D3A, Ac-DEVD-pNA absorbance 405 nm; activation, % at 8.5 µM; 0.11% of 330,000 active; AID 463141;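 active = activation above the mean of all tested compounds plus 3 SD, cut at about 21% in these data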;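 also: 0% = DMSO alone and 100% = DMSO wells spiked with extra 5 µM PC-3 D3A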
Target sequence (P42574 whole entry D9A/D28A/D175A): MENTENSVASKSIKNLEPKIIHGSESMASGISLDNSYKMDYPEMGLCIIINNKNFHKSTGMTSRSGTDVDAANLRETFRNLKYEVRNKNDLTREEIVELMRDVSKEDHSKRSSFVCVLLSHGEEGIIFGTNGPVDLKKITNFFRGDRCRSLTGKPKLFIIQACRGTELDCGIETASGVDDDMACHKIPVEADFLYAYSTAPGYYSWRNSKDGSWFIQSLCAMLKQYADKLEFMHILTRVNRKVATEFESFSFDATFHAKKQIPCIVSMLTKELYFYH
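Test system: Procaspase-3 D3A mutant, all three cleavage aspartates alanine | Dosing: Single dose, 8.5 µM nominal compound, 0.8% DMSO | Schedule: 1 h preincubation, 2 h reaction | Technique: 405 nm absorbance of p-nitroaniline, reads at 0 and 120 min | Repeats: One well per compound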
procasp7 counter: counter-screen: procaspase-7 (human) activation; P55210; recombinant procaspase-7, Ac-DEVD-pNA absorbance 405 nm; D23A/D198A/D206A triple mutant, cannot self-cleave; scale: DMSO 0, 5 µM enzyme 100; activation, % at 8.5 µM; 0.093% of 330,000 active;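 active = percent activation above the screen-wide mean plus 3 SD, cut at about 25% in these data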
Target sequence (P55210 whole entry D23A/D198A/D206A): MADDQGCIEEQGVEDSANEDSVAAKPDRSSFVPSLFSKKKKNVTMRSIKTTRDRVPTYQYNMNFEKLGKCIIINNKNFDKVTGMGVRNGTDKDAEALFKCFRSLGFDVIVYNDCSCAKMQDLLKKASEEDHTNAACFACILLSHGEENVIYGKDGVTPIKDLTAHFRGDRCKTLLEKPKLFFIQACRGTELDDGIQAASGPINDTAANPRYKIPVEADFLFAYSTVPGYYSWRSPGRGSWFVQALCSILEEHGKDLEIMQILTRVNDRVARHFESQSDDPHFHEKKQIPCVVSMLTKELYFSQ
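Material: Procaspase-7 triple mutant (PC-7 D3A) | Quantity: 2 µM procaspase-7 mutant as dispensed | Reagent: DEVD-pNA substrate | Times: 1 h preincubation, 2 h reaction | Technique: 405 nm absorbance of p-nitroaniline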
HIF activator: HIF pathway transcriptional activation; U2OS HRE-luciferase reporter, luminescence; normalized: DMSO 0%, desferrioxamine 100%; activation, % at 7.5 µM (by protocol); 0.32% of 300,000 active; AID 1910;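 active = mean activation of at least 10% of the iron chelator positive control signal, with at least half of replicates also reaching 10%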
Neddylation inh: blocks human cullin neddylation; P61081+Q13564; TR-FRET cullin neddylation, biochemical; inhibition, % at 25 µM; 0.58% of 360,000 active; AID 651699; in the data active = inhibition above about 36%
Calb FLC: C. albicans growth modulation with fluconazole; C. albicans CaCi-2 + fluconazole, Alamar Blue growth, 48 h; growth inhibition, % (no concentration beside the values); 0.57% of 300,000 active;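 active = growth inhibition above about 58% in most replicates, limit read from the data, passing the limit was not always enough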;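 also: all wells also contain fluconazole at 8 µg/ml as a sub-toxic cotreatment; 0% = median of DMSO wells and 100% = median of geldanamycin control wells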
Neddyl conf: confirmation of human cullin neddylation inhibitors; shares compounds with Neddylation inh; TR-FRET cullin neddylation biochemical assay; calls only at 25 µM; 13% of 1,800 active; AID 652217; in the data active = inhibition above about 40%;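 also: neddylation substrate is the cullin 1 ring ligase complex with SKP2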
Numbers without * were called inactive; i = inactive; x = no result shown; + = active, no number.

SMILES	FXN GAA850 act	proCasp3 act	procasp7 counter	HIF activator	Neddylation inh	Calb FLC	Neddyl conf
c1ccc(-c2ccc3c(c2)c2c4n3CCN=C4CCC2)cc1	3.4	0.0	-0.3	1.8	32.2	98.9*	x
CN(C)c1ccc2c(=O)c3ccccc3oc2n1	x	x	x	x	39.8*	x	i
O=C(c1cc2ccccc2cc1O)N1CCCC1	1.2	-5.2	6.2	0.2	26.1	-3.5	x
CCOc1ccc(C(=O)NCC2CCCO2)cc1OCC (stereo not drawn)	0.8	10.0	-3.4	11.3*	2.0	-2.5	x
COc1ccc2cc3cc(C(=O)NCCCN4CCc5ccccc5C4)sc3nc2c1	5.1	-4.8	4.4	1.7	47.1*	-2.9	+
COc1ccc(C(CCN2CCOCC2)c2c(OC)cc(OC)c3c(-c4ccccc4)cc(=O)oc23)cc1 (stereo not drawn)	-0.5	-4.3	-1.8	x	44.8*	x	i
Cc1ccc(S(=O)(=O)Nc2ccc3c(c2)CC(=O)N([C@H](C)CO)C[C@@H](C)[C@H](CN(C)S(=O)(=O)c2ccccc2)O3)cc1	0.2	-0.1	-2.3	x	-11.2	x	x
C(=C\c1ccc2nncn2c1)/c1ccccc1	2.0	x	x	x	45.1*	x	+
Cc1nnn(-c2nonc2N)c1C(=O)N/N=C/c1cccc2ccccc12	0.7	-8.5	5.5	0.2	43.4*	-8.6	i
CCn1c(=O)c2cc(C(=O)N3CCCC3)sc2c2ccccc21	x	x	x	-0.2	x	-5.1	x
O=C(N/N=C/c1ccccn1)c1ccccc1	3.9	4.5	-1.4	3.0	-7.0	15.2	x
CN(C(=O)c1cccc(NC(=O)Cc2cccc(NC(=O)C3CCCN(C(=O)CCc4ccccc4)C3)c2)c1)C1CCC1 (stereo not drawn)	-0.8	x	x	x	-3.0	x	x
COc1ccc(NC(=S)N2CCN(C)CC2)cc1	1.8	-14.2	-5.0	-0.4	0.6	2.9	x
CC1(C(=O)Nc2cccc(NS(C)(=O)=O)c2)CCN1CCc1ccccc1 (stereo not drawn)	-3.2	x	x	x	5.8	x	x
Cc1ccc(O)c(-c2cc(-c3cccc(Br)c3)n[nH]2)c1	1.1	-5.6	1.7	5.8	-7.0	99.2*	x
O=C(Cn1nnc(-c2cc(C(F)(F)F)cc(C(F)(F)F)c2)n1)NNC(=S)Nc1ccc(Cl)cc1	0.0	10.1	-6.2	-0.2	58.9*	-2.7	i
O=C(Nc1ccc2nc(-c3ccccc3)oc2c1)c1ccco1	2.1	1.6	2.7	3.3	37.5*	-5.8	i
COc1ccc(CCN2C(=O)CCC2(C)C(=O)NC2CCCC2)cc1OC (stereo not drawn)	0.8	-4.0	3.1	-0.8	-5.4	-3.4	x
O=C1C=C(Nc2cccc3cccnc23)c2ccccc2C1=O	1.0	-2.8	-21.5	1.4	-15.6	100.6*	x
O=C(CNc1ccccc1F)N/N=C/C1CC=CCC1 (stereo not drawn)	2.7	1.0	18.4	x	-4.4	122.6*	x
COc1ccc(S(=O)(=O)N2CCCC(C(=O)N3CCN(Cc4ccccc4)CC3)C2)cc1Cl (stereo not drawn)	0.8	x	x	x	-9.5	x	x
CCN(CC)C(=O)C1=C(C)N(Cc2ccc(OC)cc2)C(=O)C(CC(=O)NCCCN(C)C)C1 (stereo not drawn)	-0.6	x	x	x	4.0	x	x
CCCCN(C=O)c1c(CC)nc2ccc(C(=O)N(C)Cc3ccccc3)cn12	-2.9	x	x	x	4.6	x	x
COc1ccccc1N(C(=O)c1snc(C(N)=O)c1N)C(C(=O)NCc1ccccc1)c1ccc(C)o1 (stereo not drawn)	-1.0	x	x	-1.1	x	4.9	x
COc1ccc(C(=O)Nc2ccccc2C(=O)NC2CC2)c(OC)c1OC	0.2	x	x	x	11.5	x	x
SMILES	FXN GAA850 act	proCasp3 act	procasp7 counter	HIF activator	Neddylation inh	Calb FLC	Neddyl conf
COc1ccccc1NC(=O)c1ccccc1C(=O)Nc1ccccc1OC	-0.8	1.8	10.4	-1.3	0.4	-3.7	x
COc1ccccc1N1CCN(C(=O)c2cc3c(=O)n4cccc(C)c4nc3s2)CC1	2.6	5.0	-4.9	-14.8	49.1*	1.5	+
CC(=O)Nc1cc(-c2cccc(C(=O)NCCO)c2)cn2c(-c3cccc(C(F)(F)F)c3)cnc12	-0.2	x	x	x	23.8	x	x
CCc1nc2ccc(C(=O)NCCCN3CCN(c4ccc(F)cc4)CC3)cc2nc1CC	-0.6	7.8	7.5	-0.4	-12.4	-16.7	x
O=C(O)CN(c1ccccn1)S(=O)(=O)c1ccccc1	-1.5	-1.6	7.6	-0.8	42.4*	-17.4	i
O=C(OCn1nnc2ccccc2c1=O)c1ccc(F)c(S(=O)(=O)N2CCOCC2)c1	1.2	x	x	x	-8.0	x	x
COc1ccc2nc3sc(C(=O)NCCN4CCc5ccccc5C4)cc3cc2c1	-3.0	-5.7	-6.1	2.3	0.3	0.3	x
COC(=O)C1C(O)=C(C(C)=Nc2cccc3ccccc23)C(=O)CC1(C)C (stereo not drawn)	0.1	7.8	-3.6	-0.5	45.2*	15.5	i
Cc1ccc(CN2CCC[C@]3(N[C@H](c4ccc(C(F)(F)F)cc4)[C@@H]4C(=O)N(Cc5ccccc5)C(=O)[C@@H]43)C2=O)cc1	-3.1	x	x	x	-2.2	x	x
O=C(CCNC(=O)c1ccc(Br)cc1)Nc1nccs1	2.0	1.3	6.2	0.1	-6.8	111.7*	x
CC1(N=Cc2cc(Cl)ccc2O)COP(=O)(Nc2ccccc2)OC1 (stereo not drawn)	-3.8	x	x	x	9.0	x	x
COc1cccc(-c2cc3nc(C)cc(N4CCN(C(=O)c5ccoc5)CC4)n3n2)c1	-0.7	x	x	x	46.9*	x	x
CN(C)Cc1ccccc1CNC(=O)c1cccc(S(=O)(=O)Nc2ccc3c(c2)OCO3)c1	0.3	x	x	x	4.0	x	x
Cc1onc(-c2c(F)cccc2Cl)c1C(=O)NNC(=O)C1CCN(Cc2ccccc2)CC1	1.9	-2.1	-1.3	-33.0	0.6	91.6*	x
CCCC(=O)N1CCCC1(C)C(=O)Nc1ccc2c(c1)CCN2C(C)=O (stereo not drawn)	0.7	x	x	x	2.4	x	x
